Results: ChEMBL document CHEMBL1139836, “Development of orally bioavailable and CNS penetrant biphenylaminocyclopropane carboxamide bradykinin B1 receptor antagonists” (J Med Chem, 2007)

Columns and labels:
[1] = Clearance in Sprague-Dawley rat at 10 mg/kg, po and 2 mg/kg, iv; assay type: ADME, organism-based; settings: in vivo
Method in brief: (§1)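 Sprague-Dawley rats, n = 3, dosed orally at 10 mg/kg and iv at 2 mg/kg. F% from oral versus iv exposure; half-life in hours, clearance in mL/min/kg.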

[2] = Oral bioavailability in Mongrel dog at 3 mg/kg, po and 1 mg/kg, iv; assay type: ADME, organism-based, Canis lupus familiaris; settings: in vivo
Method in brief: (§2)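 Mongrel dogs, n = 2, dosed orally at 3 mg/kg and iv at 1 mg/kg. F%, half-life in hours, clearance in mL/min/kg.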

[3] = system: human MDR1 (P-gp); test: Apparent permeability in LLC-PK1 cells expressing human MDR1; assay type: ADME, cell-based, Sus scrofa; settings: pig, LLC-PK1
Method in brief: (§3)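 LLC-PK1 cells expressing human MDR1, grown in M199 with 10% FBS on 96-well filters and used on day 4. Equilibrated 30 min in HBSS with 1 mM HEPES, then test compound at 5 µM. 1 µM verapamil served as P-gp substrate control. Transport in both directions measured in triplicate by LC/MS/MS or scintillation.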

[4] = Clearance in rhesus monkey at 3 mg/kg, po and 1 mg/kg, iv; assay type: ADME, organism-based, Macaca mulatta; settings: in vivo
Method in brief: (§4)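 Rhesus monkeys, n = 2, dosed orally at 3 mg/kg and iv at 1 mg/kg. F%, half-life in hours, clearance in mL/min/kg.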

[5] = Stability in human hepatocytes; assay type: ADME, cell-based, Hepatocyte
[6] = system: Liver microsomes; test: Stability in rat liver microsomes; assay type: ADME, Microsome
[7] = Stability in rat hepatocytes; assay type: ADME, cell-based, Hepatocyte
[8] = system: LLC-PK1; test: Ratio of transport from basolateral to apical over apical to basolateral in LLC-PK1 cells expressing human MDR1; assay type: ADME, cell-based, Sus scrofa; settings: pig; method in brief: as §3
[9] = Stability in monkey liver microsomes; assay type: ADME, Macaca mulatta, Microsome; settings: rhesus monkey
[10] = Oral bioavailability in Sprague-Dawley rat at 10 mg/kg, po and 2 mg/kg, iv; assay type: ADME, organism-based; settings: in vivo; method in brief: as §1
[11] = Half life in Mongrel dog at 3 mg/kg, po and 1 mg/kg, iv; assay type: ADME, organism-based, Canis lupus familiaris; settings: in vivo; method in brief: as §2
[12] = Clearance in Mongrel dog at 3 mg/kg, po and 1 mg/kg, iv; assay type: ADME, organism-based, Canis lupus familiaris; settings: in vivo; method in brief: as §2
[13] = target: T1, B1 bradykinin receptor (Homo sapiens, UniProt P46663); test: Displacement of [3H]des-Arg10 Leu9 kallidin from human bradykinin B1 receptor expressed in CHO cells; assay type: cell-based
T1 sequence (P46663 whole entry): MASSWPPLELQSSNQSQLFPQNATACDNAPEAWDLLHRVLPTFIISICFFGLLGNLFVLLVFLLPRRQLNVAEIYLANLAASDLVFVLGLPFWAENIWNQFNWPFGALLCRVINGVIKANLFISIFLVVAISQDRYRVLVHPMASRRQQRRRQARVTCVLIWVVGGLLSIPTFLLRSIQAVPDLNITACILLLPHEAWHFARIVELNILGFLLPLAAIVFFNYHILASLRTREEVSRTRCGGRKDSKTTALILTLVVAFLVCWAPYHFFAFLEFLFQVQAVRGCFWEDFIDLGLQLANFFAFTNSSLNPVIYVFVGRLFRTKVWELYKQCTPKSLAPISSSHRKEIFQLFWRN
Method in brief: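 Membranes from CHO cells stably expressing human B1, used at 0.2 mg/mL protein in pH 7.4 HEPES/NaCl/KCl buffer with 100 nM enalaprilat, 140 µg/mL bacitracin and 0.1% BSA. Radioligand 0.2 nM [3H]des-arg10 leu9 kallidin, 2% DMSO final, incubated 60 min at 22 °C, then filtered and counted. Nonspecific binding defined with 1 µM des-arg10 kallidin. Ki values, at least two experiments averaged.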

[14] = system: Liver microsomes; test: Stability in human liver microsomes; assay type: ADME, Microsome
[15] = Stability in dog liver microsomes; assay type: ADME, Canis lupus familiaris, Microsome
[16] = Oral bioavailability in rhesus monkey at 3 mg/kg, po and 1 mg/kg, iv; assay type: ADME, organism-based, Macaca mulatta; settings: in vivo; method in brief: as §4
[17] = target: T1, B1 bradykinin receptor; test: Activity at human bradykinin B1 receptor assessed as inhibition of Des-arg kallidin-induced increase of cytosolic calcium in CHO cells by FLIPR; assay type: functional, cell-based
Method in brief: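 CHO cells stably expressing human B1 receptor, seeded 25 000/well and grown overnight at 37 °C, then loaded 60 min at 37 °C with 4 µM fluo-3 AM and 1 mM probenecid. Antagonist added 2 min before 3 nM des-arg10 kallidin, run at 37 °C. At least eight concentrations per curve give IC50. At least two experiments averaged.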

[18] = Half life in rhesus monkey at 3 mg/kg, po and 1 mg/kg, iv; assay type: ADME, organism-based, Macaca mulatta; settings: in vivo; method in brief: as §4
[19] = Half life in Sprague-Dawley rat at 10 mg/kg, po and 2 mg/kg, iv; assay type: ADME, organism-based; settings: in vivo; method in brief: as §1
[20] = target: T2, B2 bradykinin receptor (Homo sapiens, UniProt P30411); test: Inhibition of human bradykinin B2 receptor
T2 sequence (P30411 whole entry): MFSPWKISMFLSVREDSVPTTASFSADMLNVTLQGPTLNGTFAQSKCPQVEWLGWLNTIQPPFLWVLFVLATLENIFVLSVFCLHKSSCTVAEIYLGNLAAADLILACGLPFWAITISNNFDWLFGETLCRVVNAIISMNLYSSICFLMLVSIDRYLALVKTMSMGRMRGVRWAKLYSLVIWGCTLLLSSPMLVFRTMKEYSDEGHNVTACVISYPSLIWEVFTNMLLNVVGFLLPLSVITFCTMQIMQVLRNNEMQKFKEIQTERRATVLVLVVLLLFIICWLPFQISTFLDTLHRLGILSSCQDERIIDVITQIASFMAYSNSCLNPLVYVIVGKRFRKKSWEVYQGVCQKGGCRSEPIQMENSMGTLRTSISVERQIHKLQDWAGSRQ
Method in brief: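 Human B2 receptor expressed in CHO cells, membrane binding with 1 nM [3H]bradykinin, 2% DMSO final, 60 min at 22 °C, then filtered and counted. Nonspecific binding defined with 1 µM bradykinin. Ki reported.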

[21] = Lipophilicity, Log P of the compound; assay type: physicochemical; settings: octanol/water

| Structure (SMILES) | clearance [1] [mL/min/kg] | Papp [3] [×10⁻⁶ cm/s] | Ratio [8] | bioavailability [10] [%] | Ki [13] [nM] | half-life [19] [h] | IC50 [20] [nM] | other results |
| --- | --- | --- | --- | --- | --- | --- | --- | --- |
| COC(=O)c1c(F)cccc1-c1ccc([C@@H](C)NC(=O)C2(NC(=O)C(F)(F)F)CC2)c(F)c1 | 42 | 28 | 2.3 | 21 | 0.57 | 0.5 | – | bioavailability [2]: 5%; clearance [4]: 28 mL/min/kg; Stability [5]: Stable; Stability [6]: Stable; Stability [7]: Stable; Stability [9]: Stable; half-life [11]: 1.7 h; clearance [12]: 21 mL/min/kg; Stability [14]: Stable; Stability [15]: Stable; bioavailability [16]: 2%; IC50 [17]: 1.9 nM; half-life [18]: 2.2 h |
| COC(=O)c1ccccc1-c1ccc([C@@H](C)NC(=O)C2(NC(=O)C(F)(F)F)CC2)c(F)c1 | – | 34 | 2.2 | – | 10.3 | – | – | – |
| C[C@@H](NC(=O)C1(NC(=O)C(F)(F)F)CC1)c1ccc(-c2cccc(F)c2-c2nnn(C)n2)cc1F | 11 | – | – | 48 | 0.6 | 0.7 | – | IC50 [17]: 0.65 nM |
| COC(=O)c1c(F)cccc1-c1ccc(CNC(=O)C2(NC(=O)C(Cl)Cl)CC2)c(F)c1 | – | 21 | 2.8 | – | 0.54 | – | > 10000 | logP [21]: 2.8 |
| C[C@@H](NC(=O)C1(NC(=O)C(F)(F)F)CC1)c1ccc(-c2cccc(F)c2-c2nnnn2C)cc1F | – | 19 | 15.5 | – | 62.5 | – | – | – |
| C[C@@H](NC(=O)C1(NC(=O)C(F)(F)F)CC1)c1ccc(-c2cccc(Cl)c2-c2nnn(C)n2)cc1F | 12 | – | – | 50 | 0.66 | 0.7 | – | – |
| CCOC(=O)c1c(Cl)cccc1-c1ccc([C@@H](C)NC(=O)C2(NC(=O)C(F)(F)F)CC2)c(F)c1 | 8.4 | – | – | 45 | 1.35 | 1.1 | – | IC50 [17]: 9.1 nM |
| COC(=O)c1c(F)cccc1-c1ccc([C@H](C)NC(=O)C2(NC(=O)CC(F)(F)F)CC2)c(F)c1 | – | – | – | – | 22 | – | – | – |
| COC(=O)c1c(F)cccc1-c1ccc(CNC(=O)C2(NC(=O)C(F)(F)C(F)(F)F)CC2)c(F)c1 | – | 31 | 2.2 | – | 2.95 | – | > 10000 | – |
| COC(=O)c1c(F)cccc1-c1ccc(CNC(=O)C2(NC(=O)C(F)Cl)CC2)c(F)c1 (centres undefined) | – | – | – | – | 2.8 | – | > 10000 | – |
| COC(=O)c1c(F)cccc1-c1ccc(CNC(=O)C2(NC(=O)C(F)(F)F)CC2)c(F)c1 | – | 23 | 4.1 | – | 1.47 | – | > 10000 | logP [21]: 2.7 |
| COC(=O)c1c(F)cccc1-c1ccc(CNC(=O)C2(NC(=O)C(F)F)CC2)c(F)c1 | – | 33 | 3.4 | – | 13.5 | – | > 10000 | logP [21]: 2.4 |
| COC(=O)c1c(F)cccc1-c1ccc([C@@H](C)NC(=O)C2(NC(=O)C(F)F)CC2)c(F)c1 | – | 31 | 3.2 | – | 0.4 | – | – | – |
| COC(=O)c1c(F)cccc1-c1ccc(CNC(=O)C2(NC(=O)CC(F)(F)F)CC2)c(F)c1 | – | 23 | 18.4 | – | 0.81 | – | > 10000 | logP [21]: 2.9 |
| CCC(=O)c1c(Cl)cccc1-c1ccc([C@@H](C)NC(=O)C2(NC(=O)C(F)(F)F)CC2)c(F)c1 | – | 27 | 1.6 | – | 1.95 | – | – | – |
| COC(=O)c1c(F)cccc1-c1ccc(CNC(=O)C2(NC(C)=O)CC2)c(F)c1 | – | 24 | 6.3 | – | 11.6 | – | > 10000 | – |
| C[C@@H](NC(=O)C1(NC(=O)C(F)(F)F)CC1)c1ccc(-c2cccc(F)c2C(F)(F)F)cc1F | 10 | 32 | 2 | 30 | 1.44 | 2.6 | – | IC50 [17]: 7.3 nM |
| COC(=O)c1c(F)cccc1-c1ccc(CNC(=O)C2(NC(=O)C(F)(F)Cl)CC2)c(F)c1 | – | 29 | 2.8 | – | 2.5 | – | > 10000 | – |
| COC(=O)c1c(F)cccc1-c1ccc(CNC(=O)C2(NC(=O)C(C)(Cl)Cl)CC2)c(F)c1 | – | – | – | – | 119 | – | > 10000 | – |
| COC(=O)c1c(F)cccc1-c1ccc([C@@H](C)NC(=O)C2(NC(=O)CC(F)(F)F)CC2)c(F)c1 | 25 | 25 | 8.6 | 14 | 0.13 | 1.44 | – | – |
| COC(=O)c1c(F)cccc1-c1ccc([C@@H](C)NC(=O)C2(NC(=O)C(F)(F)Cl)CC2)c(F)c1 | – | 34 | 2.5 | – | 0.81 | – | – | – |
| COC(=O)c1c(F)cccc1-c1ccc([C@@H](C)NC(=O)C2(NC(C)=O)CC2)c(F)c1 | – | 21 | 8.6 | – | 0.93 | – | – | – |
| Cc1noc(-c2c(F)cccc2-c2ccc([C@@H](C)NC(=O)C3(NC(=O)C(F)(F)F)CC3)c(F)c2)n1 | 28 | 37 | 5.6 | 27 | 0.51 | 0.35 | – | bioavailability [2]: 35%; clearance [4]: 15 mL/min/kg; half-life [11]: 3.9 h; clearance [12]: 6 mL/min/kg; bioavailability [16]: 22%; IC50 [17]: 0.89 nM; half-life [18]: 2.9 h |
